Assay outcomes deposited in PubChem BioAssay by several laboratories.
In the library only some 2.9% were active in any assay of this set; here they are far more common.
T cruzi inh: blocks replication of Trypanosoma cruzi; T. cruzi beta-gal in NIH3T3, luminescence, 90 h; inhibition, % (no concentration beside the values); 1.4% of 300,000 active; AID 1885;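 active = mean inhibition across valid replicates above about 55%, limit read from the data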;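 note: signal also drops with host cell toxicity which is not excluded here; higher percent means less beta-gal luminescence so fewer parasites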
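System: NIH/3T3 fibroblasts plus reporter T. cruzi. Medium: DMEM plus 2% FBS. Probe or stimulus: 5000 reporter trypomastigotes per well. Compound: single 50 nL compound addition per well in DMSO. Incubation: co-culture of at least 90 h after 3 h attachment. Detection: GalScreen β-gal luminescence, detergent lysis, 60 min. Evaluation: parasite load inhibition, %.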
NR1D1 modulator: modulates human Rev-erb alpha binding to DNA | Rev-erbα–FITC-DNA binding, fluorescence polarization, 90 min | activity, % at 10 µM | 0.79% of 370,000 active | AID 1259318;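 active = activity above about 14%, limit read from the data; passing the limit was not always enough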
Target sequence (P20393 whole entry, looked up): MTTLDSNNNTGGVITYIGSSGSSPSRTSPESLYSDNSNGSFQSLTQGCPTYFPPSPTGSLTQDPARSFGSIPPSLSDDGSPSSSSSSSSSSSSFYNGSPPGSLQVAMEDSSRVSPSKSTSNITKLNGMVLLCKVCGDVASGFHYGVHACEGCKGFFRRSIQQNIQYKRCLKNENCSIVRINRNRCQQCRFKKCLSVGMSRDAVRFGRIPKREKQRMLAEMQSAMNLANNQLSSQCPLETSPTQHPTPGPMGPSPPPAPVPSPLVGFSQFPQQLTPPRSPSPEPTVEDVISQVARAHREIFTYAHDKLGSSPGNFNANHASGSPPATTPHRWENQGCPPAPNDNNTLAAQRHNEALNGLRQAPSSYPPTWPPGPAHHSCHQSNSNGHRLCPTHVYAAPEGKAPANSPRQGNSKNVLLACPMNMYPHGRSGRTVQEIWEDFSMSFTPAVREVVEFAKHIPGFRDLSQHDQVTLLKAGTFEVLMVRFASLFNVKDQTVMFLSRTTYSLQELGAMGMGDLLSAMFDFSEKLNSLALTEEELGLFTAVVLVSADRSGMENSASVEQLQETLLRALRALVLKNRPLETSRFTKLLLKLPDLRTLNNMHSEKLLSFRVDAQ
hiPSC survival: hiPSC single-cell survival enhancement. ATPlite luminescence; 100% = ROCK inhibitor wells, 0% = DMSO. survival enhancement, % at 20 µM. 0.044% of 360,000 active. AID 602274; in the data active = survival enhancement above about 18%;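 note: cells exposed to compounds for 16 hours before the ATP read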
PG9 Ab binder: small molecules binding HIV-1 gp120 antibody PG9; TR-FRET gp120-PG9 antibody binding; inhibition, % at 6.7 µM; 0.43% of 360,000 active; AID 624416; in the data active = inhibition above about 8.5%
TAG inh: triacylglycerol accumulation inhibition; H9c2 cells, Nile Red lipid (TAG) fluorescence; cells loaded with 200 µM oleic acid; inhibition, % at 12.5 µM; 0.66% of 230,000 active;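 active = pattern-corrected inhibition of lipid staining of at least 50% with the nuclear-stain viability signal not falling by more than 50%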
MIN6 prolif: inducers of beta-cell replication in MIN6 cells; AID 2380; 0.29% of 330,000 active; MIN6 cells proliferation, ATPlite luminescence, 48 h; cells starved in 0.2% serum; 100% = growth in 10% serum; proliferation, % at 10 µM;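 active = compounds whose signal lies at least 3.5 SD above the mean of all wells on their plate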
Large screens that a line does not name were inactive.

COc1ccc(Nc2nc3ccccc3n3nnnc23)cc1	none (no result: TAG inh)
CCc1ccc(NC(=S)NC2CC3CCCC(C2)N3Cc2cccs2)cc1 (centres undefined)	T cruzi inh 56.4 (no result: TAG inh)
CCOC(=O)C1CCN(S(=O)(=O)c2c(Cl)ccc3nonc23)CC1	T cruzi inh 64
CCOC(=O)c1c(N)sc2c1CCC(C)C2 (centres undefined)	none
CCOc1ccc2c(c1)C(=NNC(=O)c1ccncc1)c1cc(OCC)ccc1-2	T cruzi inh 59.7 (no result: TAG inh)
O=C(Nc1ccc(C(F)(F)F)cc1)N1CCN(c2ccnc3cc(Cl)ccc23)CC1	T cruzi inh 69
N#Cc1c2ccc(OCC(N)=O)cc2n2ccccc12	MIN6 prolif 8.1
O=[N+]([O-])c1ccc(N2CCN(S(=O)(=O)c3ccc(Cl)cc3)CC2)cc1NCc1cccnc1	T cruzi inh 60
CN1CCN(c2ccc(S(=O)(=O)N3CCCCC3)cc2NC(=O)CSCc2ccccc2)CC1	T cruzi inh 66.8
Cc1nc(-c2ccncc2)nc(NCCNc2ncccc2C(F)(F)F)c1Cl	T cruzi inh 77
CC(C)/C=C1\CC/C(=C\c2cccnc2)C1=O	T cruzi inh 56
C/C(N)=C(/C#N)C(=O)CSc1nc(-c2ccccc2)c(-c2ccccc2)o1	T cruzi inh 59 (no result: TAG inh)
c1ccc(Nc2cccc3c(Nc4ccccc4)cccc23)cc1	T cruzi inh 56
Cc1nn(Cc2ccc(Cl)cc2)c(C)c1NC(=O)c1cc(-c2ccc3c(c2)OCO3)on1	T cruzi inh 56 (no result: TAG inh)
O=C(Nc1cccc(NC(=O)c2cccs2)c1)c1ccc([N+](=O)[O-])o1	T cruzi inh 68, TAG inh 61
CCCCNC(=S)N1CCn2cccc2C1c1ccccc1 (centres undefined)	none
COc1ccc(S(=O)(=O)N2CCN(C(=O)c3ccc([N+](=O)[O-])o3)CC2)cc1	T cruzi inh 56 (no result: TAG inh)
O=C(Nc1cccc([N+](=O)[O-])c1)Nc1ccc2c(c1)CCC2	T cruzi inh 57
O=[N+]([O-])c1ccc(-n2nnnc2CN2CCOCC2)cc1	none
C(=C\c1ccccc1)/CSc1nnc(-c2cnccn2)n1Cc1ccco1	none (no result: TAG inh)
Cc1cc(C)c(C#N)c(SCC(=O)C(C)(C)C)n1	T cruzi inh 72 (no result: TAG inh)
Cc1cccc(Nc2ncccc2C(=O)NCc2cccs2)c1C	none
Cc1cc(C(=O)NNC(=O)CCN2CCN(c3ccccc3)CC2)c2ccccc2n1	none
COc1ccccc1/C=C/CN1CCCC(CCC(=O)NCc2ccc(F)c(F)c2)C1 (centres undefined)	T cruzi inh 68
O=C(Oc1ccc(NC2=C(Cl)C(=O)c3ccccc3C2=O)cc1)c1ccc([N+](=O)[O-])cc1	T cruzi inh 63 (no result: NR1D1 modulator, PG9 Ab binder, TAG inh, MIN6 prolif)
CC1CCCCC1NC(=O)CSC1=Nc2ccccc2C2CC=NN12 (centres undefined)	none (no result: T cruzi inh)
Cc1cc(C)n(-c2nc(Nc3ccccc3C(F)(F)F)nc(-n3nc(C)cc3C)n2)n1	T cruzi inh inconclusive
Cc1ccc(C)c(N2CCN(c3ccc4cc(S(=O)(=O)N5CCCCC5)ccc4n3)CC2)c1	none (no result: TAG inh)
O=C(NCC(=O)N(Cc1ccccc1)C(C(=O)NC1CCCC1)c1ccco1)c1ccco1 (centres undefined)	none
COc1cc2c(cc1OC(C)=O)C(=O)CCCC2	none (no result: T cruzi inh, TAG inh, MIN6 prolif)
O=c1c2cc(N3CCOCC3)ccc2[nH]c(=S)n1Cc1ccccc1Cl	none
CCOCc1c(C(=O)NC2=Nc3ccccc3NC(CC)=C2C(=O)OCC)oc2ccccc12	T cruzi inh 56.1
CCc1ccc(-c2cc3c(=O)n(CC(=O)N4CCCCCC4)nc(C)n3n2)cc1	none (no result: TAG inh)
COCCn1c(SCC(=O)Nc2cc(C)on2)nc2ccccc2c1=O	none (no result: T cruzi inh)
O=C(NCC(=O)N(CC1CCCO1)C(C(=O)NC1CCCCC1)c1ccc(F)cc1)c1ccco1 (centres undefined)	none
COc1cccc(-c2cc(C(F)(F)F)n3ncc(C(=O)NCC4CCCO4)c3n2)c1 (centres undefined)	none
